High-throughput results: PubChem BioAssay, Broad Institute
Only some compounds are listed: those with a hit (about 2.5% of all), similar ones and a draw of the others.
E-selectin induc – induces E-selectin expression in human endothelial cells. P16581. HUVEC E-selectin immunofluorescence imaging; normalized: neutral wells 0, TNF-alpha wells 100. activation, % at 7.58 µM. actives 0.37% (n = 260,000). AID 686992;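 active = mean E-selectin-positive cell signal at least 10% of the positive control, reached in at least 60% of replicates, without over 20% cell loss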
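System: HUVEC, human umbilical vein endothelial cells; quantity: 3,000 cells/well; buffer or medium: EGM-2 medium, gelatin-coated wells; dosing: single-point compound dose; detection: immunofluorescence imaging; evaluation: % PE-positive cells; benchmarks: TNF-alpha, DMSO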
SIRT5 inh – sirtuin-5 (human) deacylase inhibition | inhibition, % at 15 µM | actives 1.1% (n = 330,000) | Purified SirT5, succinyl-peptide AMC, trypsin-coupled fluorescence | Q9NXA8; in the data active = inhibition above about 15%
PglD DTNB – blocks C. jejuni PglD acetyltransferase activity; purified PglD enzyme, DTNB colorimetric CoA detection; inhibition, % at 12.5 µM; actives 0.098% (n = 360,000); AID 602405; in the data active = inhibition above about 16%, passing the limit was not always enough
ERAP1 inh – inhibitors of human ERAP1 aminopeptidase | recombinant ERAP1, Leu-AMC fluorescence, 60 min | inhibition, % at 10.7 µM | actives 0.15% (n = 340,000);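 active = mean replicate inhibition of at least 30%, or all replicates individually reaching that 30% level; inactive = mean below 30% and not every replicate reaching it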;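 also: 0% = neutral control wells and 100% = L-leucinethiol positive control wells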
Target sequence (Q9NZ08 whole entry, looked up): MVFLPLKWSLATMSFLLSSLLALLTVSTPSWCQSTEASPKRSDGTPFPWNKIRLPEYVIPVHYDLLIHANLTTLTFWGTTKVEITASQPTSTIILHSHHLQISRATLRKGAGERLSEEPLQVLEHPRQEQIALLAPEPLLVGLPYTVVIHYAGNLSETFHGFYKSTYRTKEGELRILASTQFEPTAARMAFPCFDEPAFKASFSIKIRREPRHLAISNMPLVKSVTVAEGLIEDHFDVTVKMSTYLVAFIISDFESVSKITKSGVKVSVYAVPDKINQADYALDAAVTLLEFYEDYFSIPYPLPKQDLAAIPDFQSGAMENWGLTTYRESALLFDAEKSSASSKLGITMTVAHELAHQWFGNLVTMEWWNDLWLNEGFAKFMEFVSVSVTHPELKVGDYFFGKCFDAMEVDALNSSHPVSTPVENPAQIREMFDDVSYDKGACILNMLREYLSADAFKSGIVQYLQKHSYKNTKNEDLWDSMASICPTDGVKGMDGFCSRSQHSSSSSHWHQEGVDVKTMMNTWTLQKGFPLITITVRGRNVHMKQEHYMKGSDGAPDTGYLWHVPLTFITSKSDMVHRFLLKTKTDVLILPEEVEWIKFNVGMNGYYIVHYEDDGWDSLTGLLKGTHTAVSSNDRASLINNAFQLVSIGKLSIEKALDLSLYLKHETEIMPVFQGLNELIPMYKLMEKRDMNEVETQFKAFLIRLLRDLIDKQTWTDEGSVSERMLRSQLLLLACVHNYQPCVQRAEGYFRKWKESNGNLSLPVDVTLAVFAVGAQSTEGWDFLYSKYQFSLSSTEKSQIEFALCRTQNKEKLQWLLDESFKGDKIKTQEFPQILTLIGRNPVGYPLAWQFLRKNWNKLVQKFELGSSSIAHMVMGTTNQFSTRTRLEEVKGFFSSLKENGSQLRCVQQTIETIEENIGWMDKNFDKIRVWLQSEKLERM
DENV2 CPE rescue – protects cells from dengue virus 2 cytopathic effect | DENV2-infected cells, cytopathic effect rescue, plate reader | CPE inhibition, % at 9.99 µM | actives 1.7% (n = 350,000) | AID 651640; in the data active = CPE inhibition above about 20%, passing the limit was not always enough; tested in BHK-21 cells;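 also: 0% = median of neutral control wells and 100% = median of positive control wells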
Numbers without * were called inactive.

What do the screens show for `CCCCn1c2ccccc2c2cc(CC(N)=O)ccc21`?
E-selectin induc: 2; SIRT5 inh: -3; ERAP1 inh: -1; DENV2 CPE rescue: 17

How did C[C@@H]1CN([C@H](C)CO)C(=O)Cc2cc(NC(=O)Nc3ccc(F)cc3)ccc2O[C@@H]1CN(C)S(=O)(=O)c1cn(C)cn1 do in these assays?
E-selectin induc: 85*

How did Cc1ccc(S(=O)(=O)N(C)C[C@H]2Oc3ccc(NC(=O)Nc4ccc(F)cc4)cc3CC(=O)N([C@H](C)CO)C[C@@H]2C)cc1 do in these assays?
E-selectin induc: 0; SIRT5 inh: 4; PglD DTNB: 4; ERAP1 inh: -3; DENV2 CPE rescue: 80*

What do the screens show for `CCc1c(C)c2cc(Cl)c(O)c(CN(C)C)c2oc1=O`?
SIRT5 inh: -190; ERAP1 inh: -102; DENV2 CPE rescue: 4

Results for C[C@@H]1CCCCO[C@@H](CN(C)C(=O)Nc2ccc(C(F)(F)F)cc2)[C@H](C)CN([C@@H](C)CO)C(=O)c2cc(NS(=O)(=O)c3ccccc3)ccc2O1 ?
E-selectin induc: 0; SIRT5 inh: 2; PglD DTNB: 2; ERAP1 inh: -6; DENV2 CPE rescue: 54*

How did COc1ccc2c3c([nH]c2c1)[C@@H](CO)N(C(=O)c1cccnc1)CC31CCN(C(=O)CN(C)C)CC1 do in these assays?
E-selectin induc: 0; SIRT5 inh: -4; ERAP1 inh: 1; DENV2 CPE rescue: -8

What do the screens show for `Cc1cccc(Cn2c(=O)n(Cc3ccco3)c(=O)c3ccccc32)c1`?
PglD DTNB: 3

How did C[C@@H]1CN([C@@H](C)CO)C(=O)c2cc(NC(=O)C3CCCCC3)ccc2O[C@@H](C)CCCCO[C@@H]1CN(C)S(=O)(=O)c1ccc(Cl)cc1 do in these assays?
E-selectin induc: 0; SIRT5 inh: 18*; PglD DTNB: 0; ERAP1 inh: 1; DENV2 CPE rescue: 10

What do the screens show for `COc1ccc(C(=O)c2c(O)cc(-c3ccc(OC)cc3)oc2=O)cc1`?
E-selectin induc: 1; SIRT5 inh: 6; ERAP1 inh: 3; DENV2 CPE rescue: 4

Results for CCN1[C@@H]2Cn3c(ccc(-c4ccccc4OC)c3=O)[C@H]1[C@@H](C(=O)N[C@H](C)c1ccccc1)[C@@H]2CO ?
E-selectin induc: 0; SIRT5 inh: 1; PglD DTNB: 0; ERAP1 inh: -1; DENV2 CPE rescue: 1

What do the screens show for `COc1ccc(Cl)cc1NC(=O)C1COc2ccccc2O1` (stereo unspecified)?
SIRT5 inh: -2; ERAP1 inh: 0; DENV2 CPE rescue: -5

How did Cc1nc(C(=O)O)sc1C1(C)CC(c2cccc([N+](=O)[O-])c2)=NO1 (stereo unspecified) do in these assays?
E-selectin induc: 0; SIRT5 inh: -5; PglD DTNB: 5; ERAP1 inh: -1; DENV2 CPE rescue: 4

What do the screens show for `COc1cc(O)c(C(=O)/C=C/c2ccccc2)c(OC)c1`?
SIRT5 inh: 7; PglD DTNB: -2; ERAP1 inh: 0; DENV2 CPE rescue: inconclusive

What do the screens show for `COc1ccc2c(c1)OC[C@H]1[C@H]2N2C(=O)c3cc(OC)ccc3NC(=O)[C@@]2(C)[C@H]1c1ccccc1`?
E-selectin induc: 0; PglD DTNB: -2; ERAP1 inh: 2; DENV2 CPE rescue: 47*

Results for C=CCNS(=O)(=O)c1sccc1/C=N/O ?
PglD DTNB: -1

How did Cc1noc(C)c1S(=O)(=O)Nc1cccc2c1O[C@H](CN(C)Cc1ccc(Cl)c(Cl)c1)[C@H](C)CN([C@@H](C)CO)C2=O do in these assays?
E-selectin induc: -5; SIRT5 inh: 8; PglD DTNB: 0; ERAP1 inh: -1; DENV2 CPE rescue: -2

How did O=C(c1ccccc1)N1CC[C@@H]2[C@H]1c1cc(C#Cc3cccc(F)c3)ccc1N[C@@H]2CO do in these assays?
E-selectin induc: 1; PglD DTNB: -7; DENV2 CPE rescue: 43*

Results for C[C@@H]1CN([C@H](C)CO)C(=O)c2cccc(NS(=O)(=O)c3ccc(F)cc3)c2O[C@@H]1CN(C)C(=O)Nc1ccc2c(c1)OCO2 ?
E-selectin induc: 1; SIRT5 inh: -7; PglD DTNB: 1; ERAP1 inh: 2; DENV2 CPE rescue: 24*

What do the screens show for `C[C@@H]1CN([C@@H](C)CO)C(=O)Cc2cc(NS(=O)(=O)c3cccs3)ccc2O[C@H]1CN(C)CC1CCCCC1`?
E-selectin induc: 1; SIRT5 inh: 15*; PglD DTNB: -2; ERAP1 inh: 7; DENV2 CPE rescue: -6

What do the screens show for `CCOC(=O)C1=C(COC(=O)COc2ccccc2OCC)NC(=O)NC1C` (stereo unspecified)?
E-selectin induc: 1; SIRT5 inh: 3; PglD DTNB: -8; ERAP1 inh: -1; DENV2 CPE rescue: -1

Results for COc1ccc(C2/C=C\CN(Cc3ccncc3)CC(=O)N2Cc2ccc(F)cc2)cc1 (stereo unspecified) ?
E-selectin induc: 1; SIRT5 inh: 16*; PglD DTNB: 1; ERAP1 inh: 3; DENV2 CPE rescue: 6

Results for CCCN(C)C[C@@H]1Oc2cc(-c3ccccc3OC)ccc2S(=O)(=O)N([C@@H](C)CO)C[C@@H]1C ?
E-selectin induc: -1; SIRT5 inh: -15; PglD DTNB: 0; ERAP1 inh: 4; DENV2 CPE rescue: 1

What do the screens show for `Cc1ccc(S(=O)(=O)N(C)C[C@H]2OCCCC[C@H](C)Oc3ccc(NS(=O)(=O)c4ccc(Cl)cc4)cc3C(=O)N([C@H](C)CO)C[C@H]2C)cc1`?
E-selectin induc: 0; SIRT5 inh: 26*; PglD DTNB: -1; ERAP1 inh: 0; DENV2 CPE rescue: -2

Results for NC(=O)C1CCN(c2oc(/C=C/c3ccc(F)cc3)nc2S(=O)(=O)c2ccccc2)CC1 ?
E-selectin induc: 3; SIRT5 inh: -2; PglD DTNB: -3; ERAP1 inh: 6; DENV2 CPE rescue: inconclusive

What do the screens show for `CCCN(C)C[C@@H]1Oc2cc(-c3cncnc3)ccc2S(=O)(=O)N([C@@H](C)CO)C[C@@H]1C`?
E-selectin induc: 0; PglD DTNB: 16*

What do the screens show for `Cc1ccc(-c2ccc([C@H]3[C@@H](CO)N4CCCCN(S(=O)(=O)c5cccc(C)c5)C[C@H]34)cc2)cc1`?
SIRT5 inh: 19*; PglD DTNB: -6; ERAP1 inh: 0; DENV2 CPE rescue: -5

Results for CN1CCN(c2ccc3c(c2)OC[C@@H](Cc2ccccc2)NS3(=O)=O)CC1 ?
E-selectin induc: 1; SIRT5 inh: -2; DENV2 CPE rescue: -6

Results for CSCC[C@H](NC(=O)Nc1ccc(Oc2ccccc2)cc1)C(=O)O ?
E-selectin induc: -2; SIRT5 inh: -2; PglD DTNB: 2; ERAP1 inh: -20; DENV2 CPE rescue: -5
